Source: ChEMBL document CHEMBL3045839, “Curcumin, a known phenolic from Curcuma longa, attenuates the virulence of Pseudomonas aeruginosa PAO1 in whole plant and animal pathogenicity models” (2008)
Values after ≈ are worked out from the molar mass of the structure shown. Active and inactive are the calls of the source. The rule behind the calls is not given here.

Tests used:
[1] = tested on: Pseudomonas aeruginosa; assay: Down regulation of virulence factor production in Pseudomonas aeruginosa PAO1 assessed as reduction in pyocyanin production at 1.5 to 3 ug/mL; type: functional; set-up: scale not given: the % may be the effect or the level left
How it was run: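 PAO1 grown in LB with or without curcumin (1.5–3 µg mL-1) and harvested. Pyocyanin was extracted and estimated by the Mahajan-Miklos method, then normalised against live cell numbers.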

[2] = tested on: Pseudomonas aeruginosa; assay: Down regulation of QS system in Pseudomonas aeruginosa PAO1 assessed as reduction in total homoserine lactone production at 5 ug/mL by HPLC relative to untreated control; type: functional
[3] = tested on: Pseudomonas aeruginosa; assay: Down regulation of QS system in Pseudomonas aeruginosa PAO1 assessed as reduction in 3-oxo-C12-HSL production at 1 ug/mL by HPLC; type: functional; set-up: scale not given: the % may be the effect or the level left
[4] = tested on: Pseudomonas aeruginosa; assay: Down regulation of virulence factor production in Pseudomonas aeruginosa PAO1 assessed as reduction in elastase production at 1 to 5 ug/mL relative to untreated control; type: functional
How it was run: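 Culture grown with or without curcumin for 24 h at 37 °C in PTSB (5% peptone, 0.25% tryptic soy broth). Filtered supernatant was added to elastin-congo red in 10 mM Na2HPO4, pH 7, and shaken for 4 h at 37 °C. After centrifugation, OD495 was read and normalised to cell density.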

[5] = tested on: Pseudomonas aeruginosa; assay: Down regulation of phzD expression in Pseudomonas aeruginosa PAO1 at 3 ug/mL by microarray gene expression analysis; type: functional, organism-based
How it was run: (§1)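 PAO1 grown in triplicate in LB with curcumin 3 µg/mL, starting at OD600 ~0.02, at 37 °C and 200 rpm for 10 h (~2 OD600). RNA was isolated from 5 mL of culture, and 10 µg was amplified for microarray expression analysis.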

[6] = tested on: Pseudomonas aeruginosa; assay: Effect on QS system related genes in Pseudomonas aeruginosa PAO1 at 3 ug/mL by microarray gene expression analysis; type: functional, organism-based; how it was run: as §1
[7] = tested on: Pseudomonas aeruginosa; assay: Inhibition of biofilm formation of Pseudomonas aeruginosa PAO1 at 1.5 to 3 ug/mL by crystal violet staining method; type: functional, organism-based
How it was run: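 Static biofilm in polypropylene tubes with LB containing curcumin 1.5–3.0 µg/mL from the start of incubation; ethanol equalized across tubes. Crystal violet staining, ethanol solubilization, OD read. Three replicates.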

[8] = tested on: Pseudomonas aeruginosa; assay: Growth inhibition of Pseudomonas aeruginosa PAO1 planktonic forms at >5 ug/mL; type: functional, organism-based
How it was run: (§2)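 PAO1 grown in LB with curcumin 0.5–30.0 µg/mL from an initial OD600 of 0.02; compound predissolved in ethanol, final solvent ≤0.02% v/v. OD600 read every 5 h up to 25 h; colony counts taken. n = 6, standard error.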

[9] = tested on: Pseudomonas aeruginosa; assay: Antimicrobial activity against Pseudomonas aeruginosa PAO1 infected in Arabidopsis thaliana Col-0 assessed as inhibition of biofilm formation in roots at 3 ug/mL measured 7 days post dose; type: functional, organism-based
How it was run: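 Ten-day-old Col-0 plants in 2 mL liquid MS medium were inoculated with PAO1 (OD600 0.02–0.04) with curcumin 3.0 µg/mL added alongside the bacteria. Root-surface biofilm was imaged by confocal microscopy after BacLight live/dead staining.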

[10] = tested on: Pseudomonas aeruginosa; assay: Down regulation of virulence factor production in Pseudomonas aeruginosa PAO1 assessed as reduction in protease production at 1 to 5 ug/mL relative to untreated control; type: functional
How it was run: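 Culture grown with or without curcumin for 24 h at 37 °C in PTSB (5% peptone, 0.25% tryptic soy broth). Filtered supernatant was incubated with 0.8% azocasein in 50 mM K2HPO4, pH 7, for 3 h at 25 °C. The reaction was stopped with 1.5 M HCl, kept on ice 30 min and centrifuged. NaOH was added, OD440 read and normalised to cell density.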

[11] = tested on: Pseudomonas aeruginosa; assay: Inhibition of biofilm formation of Pseudomonas aeruginosa PAO1 at 2 to 3 ug/mL by confocal scanning laser microscopy; type: functional, organism-based
How it was run: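 PAO1 grown on two-well Permanox slides with curcumin 2–3 µg/mL. Stained with a LIVE/DEAD BacLight kit (SYTO 9/propidium iodide) 48 h postinoculation and imaged by confocal laser scanning microscopy with a 10× objective. Repeated twice, three replicates each.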

[12] = tested on: Pseudomonas aeruginosa; assay: Down regulation of rhlA expression in Pseudomonas aeruginosa PAO1 at 3 ug/mL by microarray gene expression analysis; type: functional, organism-based; how it was run: as §1
[13] = tested on: Pseudomonas aeruginosa; assay: Antimicrobial activity against Pseudomonas aeruginosa PAO1 infected in Arabidopsis thaliana Col-0 assessed as change in bacterial count in presence of AHL/3-oxo-HSL; type: functional, organism-based
How it was run: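 Col-0 seedlings in liquid MS medium inoculated with PAO1 (OD600 0.02–0.04, ~2.8 × 10^8 cells/mL) plus curcumin 3.0 µg/mL, with or without exogenous AHL/3-oxo-HSL. Roots harvested after 7 days; bacteria enumerated as CFU per gram fresh weight. Triplicate experiments.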

[14] = tested on: Pseudomonas aeruginosa; assay: Antimicrobial activity against Pseudomonas aeruginosa PAO1 infected in Arabidopsis thaliana Col-0 assessed as protection against infection of roots at 3 ug/mL measured 7 days post dose; type: functional, organism-based
How it was run: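 In vitro root pathogenicity: ten-day-old Col-0 plants (n = 20 per treatment) in 2 mL liquid MS medium were inoculated with PAO1 at OD600 0.02–0.04 (~2.8 × 10^8 cells/mL), with curcumin 3.0 µg/mL added together with the bacteria. A non-inoculated control was kept. Plant mortality was recorded 7 days after inoculation; triplicate experiments.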

[15] = tested on: Pseudomonas aeruginosa; assay: Growth inhibition of Pseudomonas aeruginosa PAO1 planktonic forms; type: functional; how it was run: as §2
[16] = tested on: Pseudomonas aeruginosa; assay: Down regulation of lasI expression in Pseudomonas aeruginosa PAO1 at 3 ug/mL by microarray gene expression analysis; type: functional, organism-based; how it was run: as §1
[17] = tested on: Pseudomonas aeruginosa; assay: Down regulation of QS system in Pseudomonas aeruginosa PAO1 assessed as reduction in C4-HSL production at 1 ug/mL by HPLC; type: functional; set-up: scale not given: the % may be the effect or the level left

In the case of `COc1cc(/C=C/C(=O)CC(=O)/C=C/c2ccc(O)c(OC)c2)ccc1O` [CURCUMIN], the Activity [1] is reported as 60%, the “fold change (FC)” value [2] is reported as 3 and the Activity [3] is reported as 25%. The “fold change (FC)” value [4] was 2, the Activity [5] was “Active” and the Activity [6] was “Active”. For the same compound, the inhibition [7] was “Active”, the “growth inhibition (GI)” value [8] was “inactive” and the inhibition [9] was “Active”. For the same compound, the “fold change (FC)” value [10] was 2, the inhibition [11] was “Active” and the Activity [12] was “Active”. For the same compound, the Activity [13] was “inactive”, the inhibition [14] was “Active” and the MIC [15] was 30 µg/mL (≈ 81.4 µM). For the same compound, the Activity [16] was “Active” and the Activity [17] was greater than 2%.
